Test results reported in ChEMBL document CHEMBL3525994, “Lysosomal sequestration (trapping) of lipophilic amine (cationic amphiphilic) drugs in immortalized human hepatocytes (Fa2N-4 cells)” (Drug Metab Dispos, 2013).

What was measured:
[1] = Drug uptake in lysosomes of human Fa2N-4 cells assessed as inhibition of LysoTracker Red fluorescence after 30 mins; type: ADME, cell-based, Lysosome; conditions: Fa2N-4, 0.5 h
[2] = Drug uptake in lysosomes of human Fa2N-4 cells assessed as cellular partitioning at 1 uM measured at 10 mins by LC-MS analysis in presence of ammonium chloride; type: ADME, cell-based, Lysosome; conditions: fa2n-4, 10 min
Outline: (§1)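 Fa2N-4 cells, plated at 50,000/well on collagen in MFE with 10% newborn calf serum, switched to serum-free medium after attachment and used 36–48 h after plating. Substrate 1 μM in serum-free MFE, 37±1°C. Cells and substrate solution preincubated apart 5 min, then combined (± ammonium chloride 50 mM, nigericin 10 μM plus monensin 20 μM, or co-drug). Stopped with ice-cold PBS, washed, lysed in acetonitrile with internal standard, quantified by LC-MS/MS.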

[3] = Drug uptake in lysosomes of human Fa2N-4 cells assessed as cellular partitioning at 1 uM co-incubated with chloroquine for 5 mins by LC-MS analysis; type: ADME, cell-based, Lysosome; conditions: fa2n-4, 5 min
Outline: (§2)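 Inhibitor is ammonium chloride 50 mM or chloroquine 200 μM. Three orders of addition: added together with substrate; added 5 min before substrate and left in; or added 5 min before substrate, then cells washed before substrate. Stopped with ice-cold PBS, acetonitrile lysis with internal standard, LC-MS/MS.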

[4] = Drug uptake in lysosomes of human Fa2N-4 cells assessed as cellular partitioning at 1 uM up to 10 mins by LC-MS analysis; type: ADME, cell-based, Lysosome; conditions: fa2n-4, 10 min; outline: as §1
[5] = Drug uptake in lysosomes of human Fa2N-4 cells assessed as cellular partitioning measured per 10^6 cells at 1 uM after 5 mins by LC-MS analysis; type: ADME, cell-based, Lysosome; conditions: fa2n-4, 5 min; outline: as §1
[6] = Drug uptake in lysosomes of human Fa2N-4 cells assessed as cellular partitioning at 1 uM preincubated with ammonium chloride followed by compound treatment measured after 5 mins by LC-MS analysis; type: ADME, cell-based, Lysosome; conditions: fa2n-4, 5 min; outline: as §2
[7] = Drug uptake in lysosomes of human Fa2N-4 cells assessed as cellular partitioning at 1 uM co-incubated with ammonium chloride for 5 mins by LC-MS analysis; type: ADME, cell-based, Lysosome; conditions: fa2n-4, 5 min; outline: as §1
[8] = Drug uptake in lysosomes of human Fa2N-4 cells assessed as cellular partitioning at 1 uM after 5 mins by LC-MS analysis in presence of astemizole; type: ADME, cell-based, Lysosome; conditions: fa2n-4, 5 min; outline: as §1
[9] = Drug uptake in lysosomes of human Fa2N-4 cells assessed as cellular partitioning at 1 uM preincubated with ammonium chloride for 5 mins followed by media washout and compound treatment measured after 5 mins by LC-MS analysis; type: ADME, cell-based, Lysosome; conditions: fa2n-4, 5 min; outline: as §2
[10] = Drug uptake in lysosomes of human Fa2N-4 cells assessed as cellular partitioning at 1 uM after 5 mins by LC-MS analysis in presence of rifampin; type: ADME, cell-based, Lysosome; conditions: fa2n-4, 5 min; outline: as §1
[11] = Drug uptake in lysosomes of human Fa2N-4 cells assessed as cellular partitioning at 1 uM preincubated with chloroquine followed by compound treatment measured after 5 mins by LC-MS analysis; type: ADME, cell-based, Lysosome; conditions: fa2n-4, 5 min; outline: as §2
[12] = Drug uptake in lysosomes of human Fa2N-4 cells assessed as cellular partitioning at 1 uM after 5 mins by LC-MS analysis in presence of nigericin and monensin; type: ADME, cell-based, Lysosome; conditions: fa2n-4, 5 min; outline: as §1
[13] = Drug uptake in lysosomes of human Fa2N-4 cells assessed as cellular partitioning at 1 uM after 5 mins by LC-MS analysis in presence of dextromethorphan; type: ADME, cell-based, Lysosome; conditions: fa2n-4, 5 min; outline: as §1
[14] = Drug uptake in lysosomes of human Fa2N-4 cells assessed as cellular partitioning at 1 uM after 5 mins by LC-MS analysis in presence of diclofenac; type: ADME, cell-based, Lysosome; conditions: fa2n-4, 5 min; outline: as §1
[15] = Drug uptake in lysosomes of human Fa2N-4 cells assessed as cellular partitioning at 1 uM preincubated with chloroquine for 5 mins followed by media washout and compound treatment measured after 5 mins by LC-MS analysis; type: ADME, cell-based, Lysosome; conditions: fa2n-4, 5 min; outline: as §2
[16] = Drug uptake in lysosomes of human Fa2N-4 cells assessed as cellular partitioning at 1 uM after 5 mins by LC-MS analysis in presence of ammonium chloride; type: ADME, cell-based, Lysosome; conditions: fa2n-4, 5 min; outline: as §1
[17] = Drug uptake in lysosomes of human Fa2N-4 cells assessed as cellular partitioning at 1 uM after 5 mins by LC-MS analysis in presence of imipramine; type: ADME, cell-based, Lysosome; conditions: fa2n-4, 5 min; outline: as §1
[18] = Drug uptake in lysosomes of human Fa2N-4 cells assessed as cellular partitioning at 1 uM after 5 mins by LC-MS analysis in presence of chloroquine; type: ADME, cell-based, Lysosome; conditions: fa2n-4, 5 min; outline: as §2
[19] = Drug uptake in lysosomes of human Fa2N-4 cells assessed as cellular partitioning at 1 uM after 5 mins by LC-MS analysis in presence of atorvastatin; type: ADME, cell-based, Lysosome; conditions: fa2n-4, 5 min; outline: as §1
[20] = Drug uptake in lysosomes of human Fa2N-4 cells assessed as cellular partitioning measured per 10^6 cells at 1 uM after 5 mins by LC-MS analysis in presence of ammonium chloride; type: ADME, cell-based, Lysosome; conditions: fa2n-4, 5 min; outline: as §1
[21] = Drug uptake in lysosomes of human Fa2N-4 cells assessed as cellular partitioning at 1 uM after 5 mins by LC-MS analysis in presence of ammonium chloride, nigericin and monensin; type: ADME, cell-based, Lysosome; conditions: fa2n-4, 5 min; outline: as §1
[22] = Drug uptake in lysosomes of human Fa2N-4 cells assessed as inhibition of LysoTracker Red fluorescence at 500 uM after 30 mins relative to control; type: cell-based, Lysosome; conditions: Fa2N-4 cells (lysosomes), probe LysoTracker Red
Outline: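 Fa2N-4 cells at 50,000/well on collagen, rinsed with PBS. Drug (methanol stock diluted in supplemented modified Chee's medium; final 1–500 μM) with LysoTracker Red 50 nM final, 30 min, 37°C, triplicate. Cells PBS-rinsed and solubilised in acetonitrile. Fluorescence read at ex 530/em 590 nm. Medium kept for LDH release.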

Row | Structure (SMILES) | IC50 [1] [µM] | other results
1 | O=C(O)COCCN1CCN(C(c2ccccc2)c2ccc(Cl)cc2)CC1 (stereo not given) [CETIRIZINE] | > 500 | 
2 | CC(C)NCC(O)COc1cccc2ccccc12 (stereo not given) [PROPRANOLOL] |  | Drug uptake [2]: Not Active; Drug uptake [3]: Not Active; Drug uptake [4]: Not Active; Drug uptake [5]: 189 pmol; Drug uptake [6]: Not Active; Drug uptake [7]: Not Active; Drug uptake [8]: Not Active; Drug uptake [9]: Active; Drug uptake [10]: Active; Drug uptake [11]: Not Active; Drug uptake [12]: Not Active; Drug uptake [13]: Not Active; Drug uptake [14]: Active; Drug uptake [15]: Not Active; Drug uptake [16]: Not Active; Drug uptake [17]: Not Active; Drug uptake [18]: Not Active; Drug uptake [19]: Active; Drug uptake [20]: Not Active; Drug uptake [21]: Not Active
3 | CC(C(=O)O)c1cccc(C(=O)c2ccccc2)c1 (stereo not given) [KETOPROFEN] | > 500 | 
4 | CC(C)c1c(C(=O)Nc2ccccc2)c(-c2ccccc2)c(-c2ccc(F)cc2)n1CC[C@@H](O)C[C@@H](O)CC(=O)O [ATORVASTATIN] | > 500 | Drug uptake [5]: < 11 pmol; Drug uptake [20]: 34 pmol
5 | CCN(CC)Cc1cc(Nc2ccnc3cc(Cl)ccc23)ccc1O [AMODIAQUINE] | > 500 | inhibition at 0.5 h, 500 µM [22]: > 25%
6 | CS(=O)(=O)CCNCc1ccc(-c2ccc3ncnc(Nc4ccc(OCc5cccc(F)c5)c(Cl)c4)c3c2)o1 [LAPATINIB] | 380 | 
7 | CC(C)Cc1ccc(C(C)C(=O)O)cc1 (stereo not given) [IBUPROFEN] | > 500 | 
8 | CNCCC(Oc1ccc(C(F)(F)F)cc1)c1ccccc1 (stereo not given) [FLUOXETINE] | 150 | 
9 | CNCCCN1c2ccccc2CCc2ccccc21 [DESIPRAMINE] | 220 | 
10 | COC(=O)C1=C(C)NC(C)=C(C(=O)OC)C1c1ccccc1[N+](=O)[O-] [NIFEDIPINE] | > 500 | 
11 | CC[C@H](C)C(=O)O[C@H]1C[C@H](O)C=C2C=C[C@H](C)[C@H](CC[C@@H](O)C[C@@H](O)CC(=O)O)[C@H]21 [PRAVASTATIN] | > 500 | 
12 | O=C(O)Cc1ccccc1Nc1c(Cl)cccc1Cl [DICLOFENAC] | > 500 | 
13 | CC(=O)Nc1ccc(O)cc1 [ACETAMINOPHEN] | > 500 | 
14 | COc1ccc2c(c1)[C@]13CCCC[C@@H]1[C@H](C2)N(C)CC3 [DEXTROMETHORPHAN] | > 500 | inhibition at 0.5 h, 500 µM [22]: > 25%
15 | CN1C(C(=O)Nc2ccccn2)=C(O)c2sccc2S1(=O)=O [TENOXICAM] | > 500 | 
16 | COc1ccc(CCN2CCC(Nc3nc4ccccc4n3Cc3ccc(F)cc3)CC2)cc1 [ASTEMIZOLE] | 110 | 
17 | OC(Cn1cncn1)(Cn1cncn1)c1ccc(F)cc1F [FLUCONAZOLE] | > 500 | 
18 | O=C(c1ccccc1)c1ccc2n1CCC2C(=O)O (stereo not given) [KETOROLAC] | > 500 | 
19 | Fc1ccc([C@@H]2CCNC[C@H]2COc2ccc3c(c2)OCO3)cc1 [PAROXETINE] | 130 | 
20 | CN(C)CCCN1c2ccccc2CCc2ccccc21 [IMIPRAMINE] | 260 | 
21 | CC(C)c1nc(N(C)S(C)(=O)=O)nc(-c2ccc(F)cc2)c1/C=C/[C@@H](O)C[C@@H](O)CC(=O)O [ROSUVASTATIN] | > 500 | 
22 | CC(C)n1c(/C=C/C(O)CC(O)CC(=O)O)c(-c2ccc(F)cc2)c2ccccc21 (stereo not given) [FLUVASTATIN] | > 500 | 
23 | CCN(CC)CCCC(C)Nc1ccnc2cc(Cl)ccc12 (stereo not given) [CHLOROQUINE] | 220 | 
24 | CCN1CCC[C@H]1CNC(=O)c1c(O)c(Cl)cc(Cl)c1OC [RACLOPRIDE] | > 500 | 
25 | CC(CCc1ccccc1)NCC(O)c1ccc(O)c(C(N)=O)c1 (stereo not given) [LABETALOL] | > 500 | inhibition at 0.5 h, 500 µM [22]: > 25%
26 | C#Cc1cccc(Nc2ncnc3cc(OCCOC)c(OCCOC)cc23)c1 [ERLOTINIB] | > 500 | 
